Assay results: ChEMBL document CHEMBL1121666, “Synthesis and serotonin-like activity of 2-amino-5,8-dimethoxy-6-methyl-1,2-dihydronaphthalene” (J Med Chem, 1981)

How the values were obtained:
[1] = Acid dissociation constant was determined; assay type: ADME
Rattus norvegicus [2] = assay: Compound was evaluated for the incidence of serotonin syndrome […] by intraperitoneal administration at the dose 16 mg/kg; 2/3; assay type: functional
In short: (§1)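 Male Sprague–Dawley rats (200–300 g) were given the racemic hydrochloride salts intraperitoneally at 1–16 mg/kg, following the Sloviter protocol. A rat was scored positive only when forepaw padding, splayed hindlimbs, and head weaving or tremor were all present. Incidence is reported as responders/rats dosed, with […] rats per dose.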

Rattus norvegicus [3] = assay: Compound was evaluated for the incidence of serotonin syndrome […] by intraperitoneal administration at the dose 4 mg/kg; 1/3; assay type: functional; in short: as §1
Rattus norvegicus [4] = assay: Compound was evaluated for the incidence of serotonin syndrome […] by intraperitoneal administration at the dose 8 mg/kg; 0/3; assay type: functional; in short: as §1
Rattus norvegicus [5] = assay: Compound was evaluated for the incidence of serotonin syndrome […] by intraperitoneal administration at the dose 2 mg/kg; 0/3; assay type: functional; in short: as §1
Rattus norvegicus [6] = assay: Compound was evaluated for the incidence of serotonin syndrome […] by intraperitoneal administration at the dose 16 mg/kg; 3/3; assay type: functional; in short: as §1
Rattus norvegicus [7] = assay: Compound was evaluated for the incidence of serotonin syndrome […] by intraperitoneal administration at the dose 8 mg/kg; 3/8; assay type: functional
Rattus norvegicus [8] = assay: Compound was evaluated for the incidence of serotonin syndrome […] by intraperitoneal administration at the dose 4 mg/kg; 0/8; assay type: functional

Row | SMILES | pKa [1] | Incidence (Rattus norvegicus [2]) | Incidence (Rattus norvegicus [3]) | Incidence (Rattus norvegicus [4]) | Incidence (Rattus norvegicus [5]) | Incidence (Rattus norvegicus [6]) | Incidence (Rattus norvegicus [7]) | Incidence (Rattus norvegicus [8])
1 | COc1cc(C)c(OC)c2c1CC(N)C=C2.Cl (stereo not given) | 8.93 | 2 | 1 | 0 | 0 | – | – | –
2 | COc1cc(C)c(OC)c2c1CC(N)CC2.Cl (stereo not given) | – | – | – | – | 0 | 3 | 3 | 0
3 | COc1cc(C2CC2N)c(OC)cc1C (stereo not given) | 8.11 | – | – | – | – | – | – | –
